The values that follow come from article PMC5161045 (Journal of Antimicrobial Chemotherapy, 2016).

The test system of data set [1] is S. aureus DA30560 (cycled with no peptide). The data set can be described thus: MIC of antibiotics by Etest. In kind it is cell-based. The following applies: Staphylococcus aureus. The method, boiled down: (§1)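 Strains were grown overnight with shaking at 37°C in Mueller–Hinton II broth and diluted to ∼10⁸ cfu/mL in the same broth. They were swabbed onto Mueller–Hinton II agar, an antibiotic Etest strip was applied, and plates were incubated at 37°C for 18–20 h. MIC is the lowest concentration with no visible growth, taken as the consensus of ≥2 independent determinations. Increases over WT were graded 2–5-fold or >5-fold, and EUCAST v5.0 breakpoints were used.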

Data set [2] concerns S. aureus DA30557 (cycled with WGH). The data set can be described thus: MIC of antibiotics by Etest. It is filed as cell-based, Staphylococcus aureus. As to conditions: for MIC: Staphylococcus aureus. In outline:
as §1

Data set [3] has as its system S. aureus DA29680 (cycled with LL-37). The data set can be described thus: MIC of antibiotics by Etest. It is filed as cell-based. As to conditions: Staphylococcus aureus. In outline: as §1
Data set [4] deals with S. aureus DA35920 (cycled with PR-39). Put plainly: MIC of antibiotics by Etest. It is filed as cell-based. The following applies: Staphylococcus aureus. In outline: as §1
For data set [5], the system named is S. aureus DA37296 (cycled with PR-39). The data set can be described thus: MIC of antibiotics by Etest. The following applies: Staphylococcus aureus. It is filed as cell-based. In outline: as §1
The test system of data set [6] is S. aureus DA28823 (WT). The data set can be described thus: MIC of antibiotics by Etest. It is filed as cell-based. The following applies: Staphylococcus aureus. In outline:
as §1

For data set [7], the system named is S. aureus DA29677 (cycled with LL-37). Put plainly: MIC of antibiotics by Etest. In kind it is cell-based. The following applies: Staphylococcus aureus. The method, boiled down: as §1
Data set [8] deals with S. aureus DA30559 (cycled with WGH). Put plainly: MIC of antibiotics by Etest. In kind it is cell-based. The following applies: Staphylococcus aureus. In outline:
as §1

Data set [9] relates to S. aureus DA36424 (cycled with LL-37 and WGH). The data set can be described thus: MIC of antibiotics by Etest. It is filed as cell-based. The following applies: Staphylococcus aureus. The method, boiled down: as §1
The test system of data set [10] is seven AMP-resistant S. aureus mutants. Put plainly: MIC of antibiotics by Etest, summary over mutants. It is filed as cell-based, Staphylococcus aureus. The following applies: Mueller–Hinton medium; for number of AMP-resistant mutants with reduced/diminished susceptibility: of seven mutants. In outline: as §1
A short description of data set [11]: Solubility limit in MIEM. In kind it is physicochemical. The following applies: in MIEM (mammalian ionic environment medium, without NaCl, pH 7.4).
Data set [12] relates to S. aureus DA29677. The data set can be described thus: Bacterial cell survival assay with human defensins. In kind it is cell-based, Staphylococcus aureus. As to conditions: strain DA29677, NaPB pH 7.4, exponential phase cells, 37°C, 2 h. The method, boiled down:
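Exponential-phase cells: overnight TSB culture diluted 1:100 in pre-warmed TSB, shaken 2 h at 37°C, washed once and resuspended in 10 mM sodium phosphate pH 7.4. Diluted to 0.69−4.7 × 10⁴ cfu/mL and exposed to hBD3 at 1 μM or other β-defensins at 10 μM, shaking in a sealed humidified container at 37°C for 2 h. Cells were plated on TSA for cfu. % survival = cfu with peptide/cfu without peptide × 100. Detection limit 1% survival. Mean ± SEM of ≥3 independent determinations.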

Values after ≈ are worked out from the molar mass of the structure shown. Ends that are not written are not given here.

Take `CCO/N=C(\C(=O)N[C@@H]1C(=O)N2C(C(=O)[O-])=C(Sc3nc(-c4cc[n+](C)cc4)cs3)CS[C@H]12)c1nsc(N)n1` [CFT, ceftaroline]: the MIC (usually the lowest concentration found to suppress growth) is 0.25 µg/mL in [1]; 0.38 µg/mL in [2]; 0.25 µg/mL in data set [3]; 0.19 µg/mL in data set [4]; 0.25 µg/mL in [5]; 0.25 µg/mL in [6]. In addition, the MIC worked out at 0.19 µg/mL in [7], 0.38 µg/mL in data set [8] and 0.38 µg/mL in data set [9].
In the case of `O=C(N[C@H](CO)[C@H](O)c1ccc([N+](=O)[O-])cc1)C(Cl)Cl` [CHL, chloramphenicol], the MIC in [1] was found to be 4 µg/mL; in data set [2], 4 µg/mL; in data set [3] it was 4 µg/mL; in data set [4], 3 µg/mL; in data set [5] it was 6 µg/mL; in data set [6], 4 µg/mL. Further, the MIC is 6 µg/mL in data set [7], 4 µg/mL in data set [8] and 4 µg/mL in data set [9].
For the molecule `CCC[C@@H]1C[C@@H](C(=O)N[C@@H]([C@H]2O[C@H](SC)[C@H](O)[C@@H](O)[C@H]2O)[C@H](C)Cl)N(C)C1` [CLI, clindamycin], the MIC in data set [1] was 0.094 µg/mL; in [2], 0.064 µg/mL; in data set [3], 0.094 µg/mL; in data set [4], 0.094 µg/mL; in data set [5] it was 0.125 µg/mL; in data set [6] it was 0.094 µg/mL. Also, the MIC is 0.047 µg/mL in [7], 0.064 µg/mL in data set [8] and 0.125 µg/mL in [9].
Consider `C[C@H]1c2cccc(O)c2C(=O)C2=C(O)[C@]3(O)C(=O)C(C(N)=O)=C(O)[C@@H](N(C)C)[C@@H]3[C@@H](O)[C@@H]21` [DOX, doxycycline], for which the MIC in data set [2] came out at 0.094 µg/mL; in data set [3], 0.094 µg/mL; in data set [4] it was 0.094 µg/mL; in data set [5] it was 0.125 µg/mL; in [7], 0.125 µg/mL; in [8], 0.125 µg/mL. For the same molecule, the MIC in data set [9] turned out to be 0.25 µg/mL.
Regarding `CC[C@H]1OC(=O)[C@H](C)[C@@H](O[C@H]2C[C@@](C)(OC)[C@@H](O)[C@H](C)O2)[C@H](C)[C@@H](O[C@@H]2O[C@H](C)C[C@H](N(C)C)[C@H]2O)[C@](C)(O)C[C@@H](C)C(=O)[C@H](C)[C@@H](O)[C@]1(C)O` [ERY, erythromycin], the MIC in [1] was 0.19 µg/mL; in data set [2], 0.125 µg/mL; in data set [3] it was 0.19 µg/mL; in data set [4], 0.38 µg/mL; in data set [5], 0.38 µg/mL; in data set [6] it was 0.19 µg/mL. Also, the MIC in data set [7] was 0.19 µg/mL; in data set [8] it was 0.125 µg/mL; in [9], 0.25 µg/mL. The “number of AMP-resistant mutants with reduced/diminished susceptibility” value (shortened to “number … with reduced/diminished susceptibility”) in [10] is “two of seven”.
Take `CNC(C)C1CCC(N)C(OC2C(N)CC(N)C(OC3OCC(C)(O)C(NC)C3O)C2O)O1` (stereo not shown) [GEN, gentamicin]: the MIC in data set [1] was determined as 0.125 µg/mL; in data set [2] it was 1 µg/mL; in [3], 0.094 µg/mL; in data set [4] it was 0.25 µg/mL; in [5] it was 0.5 µg/mL; in data set [6], 0.125 µg/mL. Besides, the values for the MIC in data set [7], in data set [8] and in data set [9] were 0.094 µg/mL, 0.38 µg/mL and 0.19 µg/mL, respectively. In addition, the “increase in MIC” value in [2] (strain DA30557 (passaged with WGH), relative to WT, Etest) was 8 fold. For the same molecule, the “number … with reduced/diminished susceptibility” value in data set [10] was “Four of seven”.
In data set [11], `CC[C@H](C)[C@H](NC(=O)[C@H](CCCCN)NC(=O)[C@H](CCC(=O)O)NC(=O)[C@H](CCCCN)NC(=O)[C@H](CO)NC(=O)[C@H](CCCCN)NC(=O)[C@H](CCCNC(=N)N)NC(=O)[C@H](Cc1ccccc1)NC(=O)[C@H](Cc1ccccc1)NC(=O)[C@H](CC(=O)O)NC(=O)CNC(=O)[C@H](CC(C)C)NC(=O)[C@@H](N)CC(C)C)C(=O)NCC(=O)N[C@@H](CCCCN)C(=O)N[C@@H](CCC(=O)O)C(=O)N[C@@H](Cc1ccccc1)C(=O)N[C@@H](CCCCN)C(=O)N[C@@H](CCCNC(=N)N)C(=O)N[C@H](C(=O)N[C@H](C(=O)N[C@@H](CCC(N)=O)C(=O)N[C@@H](CCCNC(=N)N)C(=O)N[C@H](C(=O)N[C@@H](CCCCN)C(=O)N[C@@H](CC(=O)O)C(=O)N[C@@H](Cc1ccccc1)C(=O)N[C@@H](CC(C)C)C(=O)N[C@@H](CCCNC(=N)N)C(=O)N[C@@H](CC(N)=O)C(=O)N[C@@H](CC(C)C)C(=O)N[C@H](C(=O)N1CCC[C@H]1C(=O)N[C@@H](CCCNC(=N)N)C(=O)N[C@H](C(=O)N[C@@H](CCC(=O)O)C(=O)N[C@@H](CO)C(=O)O)[C@@H](C)O)C(C)C)[C@@H](C)CC)C(C)C)[C@@H](C)CC` [LL-37] registered a solubility limit of about 550 µg/mL (≈ 122 µM).
As for `CC(=O)NC[C@H]1CN(c2ccc(N3CCOCC3)c(F)c2)C(=O)O1` [LZD, linezolid], the MIC in [1] came to 2 µg/mL; in [2], 2 µg/mL; in [3] it was 1.5 µg/mL; in data set [4], 1 µg/mL; in data set [5], 2 µg/mL; in data set [6] it was 2 µg/mL. The MIC in [7] amounted to 1.5 µg/mL; in [8], 1 µg/mL; in [9], 2 µg/mL.
For the molecule `CO[C@H]1/C=C/O[C@@]2(C)Oc3c(C)c(O)c4c(O)c(c(/C=N/N5CCN(C)CC5)c(O)c4c3C2=O)NC(=O)/C(C)=C\C=C\[C@H](C)[C@H](O)[C@@H](C)[C@@H](O)[C@@H](C)[C@H](OC(C)=O)[C@@H]1C` [RIF, rifampicin], the MIC in data set [1] came to 0.012 µg/mL; in data set [2], 0.012 µg/mL; in data set [3], 0.012 µg/mL; in [4], 0.016 µg/mL; in data set [5], 0.008 µg/mL; in data set [6], 0.012 µg/mL. In addition, the figures for the MIC in data set [7], in [8] and in [9] were 0.008 µg/mL, 0.016 µg/mL and 0.012 µg/mL, respectively.
Consider `CN(C)[C@@H]1C(O)=C(C(N)=O)C(=O)[C@@]2(O)C(O)=C3C(=O)c4c(O)cccc4[C@@](C)(O)[C@H]3C[C@@H]12` [TET, tetracycline], for which the MIC came out at 0.094 µg/mL in data set [1]; 0.25 µg/mL in data set [2]; 0.25 µg/mL in data set [3]; 0.125 µg/mL in data set [4]; 0.19 µg/mL in data set [5]; 0.094 µg/mL in data set [6]. Besides, the MIC came to 0.19 µg/mL in [7], 0.19 µg/mL in [8] and 0.25 µg/mL in data set [9]. Also, the “number … with reduced/diminished susceptibility” value in data set [10] is “six of seven”.
`CN(C)c1cc(NC(=O)CNC(C)(C)C)c(O)c2c1C[C@H]1C[C@H]3[C@H](N(C)C)C(O)=C(C(N)=O)C(=O)[C@@]3(O)C(O)=C1C2=O` [TGC, tigecycline]: the MIC was found to be 0.094 µg/mL in data set [1]; 0.094 µg/mL in data set [2]; 0.19 µg/mL in [3]; 0.125 µg/mL in data set [4]; 0.125 µg/mL in data set [5]; 0.094 µg/mL in [6]. The MIC in [7] was 0.094 µg/mL; in data set [8], 0.094 µg/mL; in data set [9], 0.19 µg/mL. Further, in data set [10], the “number … with reduced/diminished susceptibility” value is recorded as “two of seven”.
Regarding `CN[C@H](CC(C)C)C(=O)N[C@H]1C(=O)N[C@@H](CC(N)=O)C(=O)N[C@H]2C(=O)N[C@H]3C(=O)N[C@H](C(=O)N[C@H](C(=O)O)c4cc(O)cc(O)c4-c4cc3ccc4O)[C@H](O)c3ccc(c(Cl)c3)Oc3cc2cc(c3O[C@@H]2O[C@H](CO)[C@@H](O)[C@H](O)[C@H]2O[C@H]2C[C@](C)(N)[C@H](O)[C@H](C)O2)Oc2ccc(cc2Cl)[C@H]1O` [VAN, vancomycin], the MIC in [1] came to 1.5 µg/mL; in data set [2], 2 µg/mL; in data set [3] it was 2 µg/mL; in data set [4], 2 µg/mL; in [5] it was 2 µg/mL; in [6], 1.5 µg/mL. Further, the values for the MIC in data set [7], in data set [8] and in [9] were 2 µg/mL, 1.5 µg/mL and 2 µg/mL, respectively. Further, in data set [10], the “susceptibility of all seven AMP-resistant mutants relative to WT (in words)” value was “little to no change in susceptibility”.
Consider “DHYNCVSSGGQCLYSACPIFTKIQGTCYRGKAKCCK (also: bicyclic or more (positions not given here)) [hBD1]”, for which, in data set [12] (10 μM peptide), the “resistance to human β-defensin, relative to WT (in words)” value is “increased resistance”.
Still for that read-out and setting: the value for “GIGDPVTCLKSGAICHPVFCPRRYKQIGTCGLPGTKCCKKP (also: bicyclic or more (positions not given here)) [hBD2]” was “increased resistance”.
Regarding “GIINTLQKYYCRVRGGRCAVLSCLPKEEQIGKCSTRGRKCCRRKK (also: bicyclic or more (positions not given here)) [hBD3]”, the “resistance to human β-defensin, relative to WT (in words)” value in [12] (1 μM peptide) is on record as “increased resistance”.
As for polymyxin B [PMB], the “number … with reduced/diminished susceptibility” value in [10] is “three of seven”.
Consider teicoplanin [TEC], for which the “susceptibility of all seven AMP-resistant mutants relative to WT (in words)” value in [10] is on record as “diminished susceptibility”.
